Measurements taken from ChEMBL document CHEMBL2062428, “Cyclooxygenase-1-selective inhibitors based on the (E)-2'-des-methyl-sulindac sulfide scaffold” (J Med Chem, 2012).
Calls of active or inactive are those of the source. The rule behind the calls is not given here.

Key:
[1] = molecular target: T1, Prostaglandin G/H synthase 1 (Ovis aries) (UniProt P05979); experiment: Inhibition of ovine COX-1 using [14C] arachidonic acid as substrate at 4 uM preincubated for 17 mins before substrate addition measured after 3 mins by thin-layer chromatographic analysis
T1 sequence (whole entry): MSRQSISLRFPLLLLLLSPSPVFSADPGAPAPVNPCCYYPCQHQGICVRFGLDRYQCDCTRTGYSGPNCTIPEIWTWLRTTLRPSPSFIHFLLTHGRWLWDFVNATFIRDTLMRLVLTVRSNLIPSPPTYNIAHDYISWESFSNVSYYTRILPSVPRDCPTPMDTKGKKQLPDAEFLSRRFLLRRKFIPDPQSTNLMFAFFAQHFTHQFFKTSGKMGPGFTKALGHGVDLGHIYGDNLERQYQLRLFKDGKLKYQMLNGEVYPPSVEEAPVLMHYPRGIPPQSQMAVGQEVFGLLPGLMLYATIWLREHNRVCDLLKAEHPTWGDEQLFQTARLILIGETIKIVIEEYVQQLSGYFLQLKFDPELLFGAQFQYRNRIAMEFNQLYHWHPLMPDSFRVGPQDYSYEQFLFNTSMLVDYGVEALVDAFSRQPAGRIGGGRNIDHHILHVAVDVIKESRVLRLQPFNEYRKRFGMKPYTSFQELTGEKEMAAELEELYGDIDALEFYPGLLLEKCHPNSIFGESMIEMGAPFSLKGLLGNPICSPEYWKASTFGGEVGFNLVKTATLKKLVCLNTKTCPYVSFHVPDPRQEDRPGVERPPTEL
Method in brief: (§1)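 Purified ovine COX-1 or murine COX-2 preincubated with a single 4 μM inhibitor concentration for 17 min. […] Reaction quenched; radioactive products extracted and quantified. Mean ± SEM of two experiments.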

[2] = molecular target: T2, Prostaglandin G/H synthase 2 (Mus musculus) (UniProt Q05769); experiment: Inhibition of mouse COX-2 using [14C] arachidonic acid as substrate at 4 uM preincubated for 17 mins before substrate addition measured after 3 mins by thin-layer chromatographic analysis; method in brief: as §1
T2 sequence (whole entry): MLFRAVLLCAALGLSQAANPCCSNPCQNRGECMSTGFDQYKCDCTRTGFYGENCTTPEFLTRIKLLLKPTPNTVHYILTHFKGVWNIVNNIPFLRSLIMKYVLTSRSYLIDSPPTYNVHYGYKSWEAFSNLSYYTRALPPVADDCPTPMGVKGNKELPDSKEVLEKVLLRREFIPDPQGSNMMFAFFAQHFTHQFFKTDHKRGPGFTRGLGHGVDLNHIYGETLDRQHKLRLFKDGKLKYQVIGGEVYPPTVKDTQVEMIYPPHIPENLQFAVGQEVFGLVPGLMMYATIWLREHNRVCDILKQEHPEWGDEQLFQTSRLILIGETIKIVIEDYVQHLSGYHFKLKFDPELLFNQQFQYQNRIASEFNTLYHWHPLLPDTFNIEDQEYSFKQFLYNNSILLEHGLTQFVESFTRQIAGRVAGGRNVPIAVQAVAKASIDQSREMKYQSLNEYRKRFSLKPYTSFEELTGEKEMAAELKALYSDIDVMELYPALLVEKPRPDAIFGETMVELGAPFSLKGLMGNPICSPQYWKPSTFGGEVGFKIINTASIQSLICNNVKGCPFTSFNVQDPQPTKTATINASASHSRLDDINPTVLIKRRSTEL

Row | SMILES | inhibition [1] [%] | inhibition [2]
1 | CSc1ccc(/C=C2\C=C(CC(=O)NS(=O)(=O)c3ccc4ccccc4c3)c3cc(F)ccc32)cc1 | 74 | 26%
2 | CCOC(=O)C(C)(C)C1=C/C(=C\c2cccc(-c3ccccc3)c2)c2ccc(F)cc21 | 24 | 4%
3 | CCOC(=O)C(C)(C)C1=C/C(=C\c2ccc(-c3ccc(F)cc3)cc2)c2ccc(F)cc21 | 10 | 0%
4 | O=C(O)CC1=C/C(=C\c2ccc(Br)cc2)c2ccc(F)cc21 | 73 | 34%
5 | CSc1ccc(/C=C2\C=C(CC(=O)OC(C)C)c3cc(F)ccc32)cc1 | 27 | 0%
6 | COc1ccc(-c2cccc(/C=C3\C=C(CC(=O)O)c4cc(F)ccc43)n2)cc1 | 35 | 56%
7 | CC(C)(C)Oc1ccc(/C=C2\C=C(CC(=O)O)c3cc(F)ccc32)cc1 | 17 | 5%
8 | CSc1ccc(/C=C2\C=C(CC(=O)NS(=O)(=O)c3ccccc3C)c3cc(F)ccc32)cc1 | 60 | 36%
9 | CCOC(=O)C(C)(C)C1=C/C(=C\c2ccc(-c3ccccc3)cc2)c2ccc(F)cc21 | 26 | 2%
10 | O=C(O)CC1=C/C(=C\c2cccc3cccnc23)c2ccc(F)cc21 | 51 | 0%
11 | Cc1ccc(/C=C2\C=C(CC(=O)O)c3cc(F)ccc32)cc1 | 52 | 13%
12 | CSc1ccc(/C=C2\C=C(CC(=O)NS(=O)(=O)c3ccc(Cl)s3)c3cc(F)ccc32)cc1 | 59 | 34%
13 | O=C(O)CC1=C/C(=C\c2cccc(-c3ccc4c(c3)OCO4)n2)c2ccc(F)cc21 | 59 | 43%
14 | O=C(O)CC1=C/C(=C\c2cccc(-c3cccs3)n2)c2ccc(F)cc21 | 15 | 28%
15 | CS(=O)(=O)c1ccc(-c2cccc(/C=C3\C=C(CC(=O)O)c4cc(F)ccc43)n2)cc1 | 13 | 54%
16 | O=C(O)CC1=C/C(=C\c2ccc(-c3ccc(F)nc3)cc2)c2ccc(F)cc21 | 27 | 10%
17 | Cc1nc(-c2ccccc2)ncc1/C=C1\C=C(CC(=O)O)c2cc(F)ccc21 | 19 | 19%
18 | CSc1ccc(/C=C2\C=C(C(C)(C)C(=O)O)c3cc(F)ccc32)cc1 | 17 | 16%
19 | O=C(O)CC1=C/C(=C\c2cnc(C3CCCCC3)nc2)c2ccc(F)cc21 | 45 | 25%
20 | O=C(O)CC1=C/C(=C\c2ccc(C(=O)O)cc2)c2ccc(F)cc21 | 43 | 0%

Row | SMILES | inhibition [1] [%] | inhibition [2]
21 | CCOC(=O)C(C)(C)C1=C/C(=C\c2cnc(-c3ccccc3)nc2C)c2ccc(F)cc21 | 25 | 9%
22 | CSc1ccc(/C=C2\C=C(CC(=O)NS(=O)(=O)c3ccc(C(F)(F)F)cc3)c3cc(F)ccc32)cc1 | 48 | 19%
23 | CSc1ccc(/C=C2\C=C(CC(=O)NS(C)(=O)=O)c3cc(F)ccc32)cc1 | 21 | 7%
24 | O=C(O)CC1=C/C(=C\c2ccc(-c3ccc(C(F)(F)F)cc3)cc2)c2ccc(F)cc21 | 31 | 15%
25 | CSc1ccc(/C=C2\C=C(CC(=O)NS(=O)(=O)c3ccc(F)cc3)c3cc(F)ccc32)cc1 | 44 | 20%
26 | CSc1ccc(/C=C2\C=C(CC(=O)NS(=O)(=O)c3ccc(OC(F)(F)F)cc3)c3cc(F)ccc32)cc1 | 47 | 32%
27 | C#Cc1ccc(/C=C2\C=C(CC(=O)O)c3cc(F)ccc32)cc1 | 62 | 17%
28 | O=C(CC1=C/C(=C\c2ccc(-c3ccccc3)cc2)c2ccc(F)cc21)NS(=O)(=O)C(F)(F)F | 99 | 15%
29 | O=C(O)CC1=C/C(=C\c2ccc(S(=O)(=O)C(F)(F)F)cc2)c2ccc(F)cc21 | 34 | 16%
30 | O=C(O)CC1=C/C(=C\c2ccc(SC(F)(F)F)cc2)c2ccc(F)cc21 | 77 | 35%
31 | O=C(O)CC1=C/C(=C\c2ccc(C(F)(F)F)cc2)c2ccc(F)cc21 | 81 | 60%
32 | CSc1ccc(/C=C2\C=C(CC(=O)NS(=O)(=O)c3ccc(C)cc3)c3cc(F)ccc32)cc1 | 55 | 20%
33 | O=C(O)CC1=C/C(=C\c2ccc3cccnc3n2)c2ccc(F)cc21 | 14 | 42%
34 | O=C(O)CC1=C/C(=C\c2ccc3ccccc3c2)c2ccc(F)cc21 | 75 | 34%
35 | CCOC(=O)C(C)(C)C1=C/C(=C\c2ccc(-c3ccccc3)c(F)c2)c2ccc(F)cc21 | 40 | 15%
36 | CSc1ccc(/C=C2\C=C(CC(=O)NS(=O)(=O)c3ccc(C(C)=O)cc3)c3cc(F)ccc32)cc1 | 3.5 | 26%
37 | CCOC(=O)C(C)(C)C1=C/C(=C\c2ccc(SC)cc2)c2ccc(F)cc21 | 43 | 0%
38 | O=C(O)CC1=C/C(=C\c2ccc3nccnc3c2)c2ccc(F)cc21 | 31 | 29%
39 | O=C(O)CC1=C/C(=C\c2ccc(-c3ccccc3)c(F)c2)c2ccc(F)cc21 | 44 | 34%
40 | C[S+]([O-])c1ccc(/C=C2\C=C(CC(=O)O)c3cc(F)ccc32)cc1 (stereo not given) | 27 | 8.5%

Row | SMILES | inhibition [1] [%] | inhibition [2]
41 | O=C(O)CC1=C/C(=C\c2ccc([S+]([O-])C(F)(F)F)cc2)c2ccc(F)cc21 (stereo not given) | 51 | 15%
42 | O=C(O)CC1=C/C(=C\c2ccc(-c3ccc(F)cc3)cc2)c2ccc(F)cc21 | 33 | 16%
43 | COc1ccc2c(c1)C(CC(=O)O)=C/C2=C\c1ccc(-c2ccccc2)cc1 | 38 | 2%
44 | CCOC(=O)C(C)(C)C1=C/C(=C\c2ccc3c(c2)Cc2ccccc2-3)c2ccc(F)cc21 | 34 | 18%
45 | O=C(O)CC1=C/C(=C\c2cccc(-c3ccc(F)cc3)n2)c2ccc(F)cc21 | 17 | 81%
46 | CSc1ccc(/C=C2\C=C(CC(=O)NS(=O)(=O)c3ccc(Br)cc3)c3cc(F)ccc32)cc1 | 40 | 30%
47 | O=C(O)CC1=C/C(=C\c2ccc3cccnc3c2)c2ccc(F)cc21 | 58 | 16%
48 | COc1ccc(/C=C2\C=C(CC(=O)O)c3cc(F)ccc32)cc1 | 62 | 22%
49 | CCOC(=O)CC1=C/C(=C\c2ccc(SC)cc2)c2ccc(F)cc21 | 20 | 0%
50 | CCOC(=O)C(C)(C)C1=C/C(=C\c2cc(-c3ccc(C)cc3)on2)c2ccc(F)cc21 | 37 | 0%
51 | CC(C(=O)O)C1=C/C(=C\c2ccc(-c3ccccc3)cc2)c2ccc(F)cc21 (stereo not given) | 30 | inactive
52 | O=C(O)CC1=C/C(=C\c2cccc3ccccc23)c2ccc(F)cc21 | 53 | 7%
53 | CCOC(=O)CC1=C/C(=C\c2ccc(C(=O)OCC)cc2)c2ccc(F)cc21 | 39 | 0%
54 | CSc1ccc(-c2ccc(/C=C3\C=C(CC(=O)O)c4cc(F)ccc43)cc2)cc1 | 68 | 18%
55 | O=C(O)CC1=C/C(=C\c2ccc3c(c2)Cc2ccccc2-3)c2ccc(F)cc21 | 70 | 26%
56 | CCOC(=O)C(C)(C)C1=C/C(=C\c2cccc(-c3ccc(F)cc3)n2)c2ccc(F)cc21 | 24 | 21%
57 | CSc1ccc(/C=C2\C=C(CC(N)=O)c3cc(F)ccc32)cc1 | 21 | 5%
58 | O=C(O)CC1=C/C(=C\c2cnc(-c3ccccc3)nc2)c2ccc(F)cc21 | 35 | 8%
59 | CCOC(=O)C(C)(C)C1=C/C(=C\c2cn(C)c3ccccc23)c2ccc(F)cc21 | 47 | 22%
60 | CCOC(=O)C(C)C1=C/C(=C\c2ccc(-c3ccccc3)cc2)c2ccc(F)cc21 (stereo not given) | 30 | 0%
